Active and inactive are the calls of the source. No cut-off for these calls is given here.
How the values were obtained:
Homo sapiens = species: Homo sapiens; assay: Inhibition of broncho-sphere formation in IPF patient derived human lung organoid assessed as inhibition of 3D organoid formation at 0.1 to 50 nM incubated for 14 days by Bright-field microscopy analysis; type: functional; settings: dose 0.1-50 nM, time 14.0 day
Summary of the method: (§1)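 Airway basal cells from bronchial brushings of IPF patients, 10⁴ cells in Matrigel on transwell inserts with 1:1 BEGM/DMEM. Treated 14 days (1–50 nM per methods; 0.1–50 nM per legend), medium changed every 7 days.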

[1] = Inhibition of spheroid count in IPF patient derived human Airway basal cell incubated for 14 days by Bright-field microscopy analysis; type: functional, cell-based; summary of the method: as §1
[2] = Chemical stability of the compound at pH 3 incubated for 24 hrs by HPLC-UV analysis; type: physicochemical; settings: buffer, read-out: Stability
Summary of the method: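 Compound from 10 mM DMSO stock diluted to 250 μM (2.5% DMSO) in 50 mM acetic acid, pH 3.0. Held 24 h at 25 °C with orbital shaking. Analysed by RP-18 HPLC with UV at 254 nm. Percent remaining = peak area at 24 h / peak area at T0 × 100. Run in triplicate and averaged.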

[3] = Inhibition of cell proliferation in IPF patient derived human Airway basal cell incubated for 14 days by MTT assay; type: functional, cell-based; settings: 336 h
Summary of the method: (§2)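 IPF patient airway basal cell 3D organoid cultures (10⁴ cells in Matrigel, 1:1 BEGM/DMEM) treated 14 days at 1–50 nM, medium changed weekly. Proliferation read by colorimetric MTT on day 14. Mean ± SEM of triplicates, n=3; repeated-measures ANOVA/Friedman test. Reported IC50 is the mean of the count-based and MTT-based IC50s.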

[4] = Metabolic stability in human liver microsome assessed as apparent decay constant at 5 uM in presence of NADPH incubated up to 60 mins by HPLC analysis; type: ADME; settings: microsomes, 1 h
Summary of the method: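 Compound at 5 μM, added in MeCN, incubated at 37 °C in 100 mM phosphate buffer pH 7.4 with 0.5 mg/mL human liver microsomal protein. Reaction started with an NADPH-generating system (2 mM NADPH, glucose-6-phosphate, G6P dehydrogenase, MgCl2). Stopped with MeCN at time points over 0–60 min. Remaining compound measured by RP-18 HPLC-UV at 254 nm, in triplicate. First-order depletion constant k; CLint = k × incubation volume / microsomal protein.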

Airway basal cell = assay: Inhibition of cell proliferation in IPF patient derived human Airway basal cell at 20 to 50 nM incubated for 14 days by MTT assay; type: functional, cell-based; settings: dose 20-50 nM, time 14.0 day; summary of the method: as §2
[5] = target: T1, Protein deacetylase HDAC6 (Homo sapiens) (UniProt Q9UBN7); assay: Inhibition of HDAC6 in human U87 cells assessed as increase in acetylation of alpha-tubulin at 5 uM incubated for 30 hrs by western blot analysis; type: cell-based
T1 sequence (whole entry): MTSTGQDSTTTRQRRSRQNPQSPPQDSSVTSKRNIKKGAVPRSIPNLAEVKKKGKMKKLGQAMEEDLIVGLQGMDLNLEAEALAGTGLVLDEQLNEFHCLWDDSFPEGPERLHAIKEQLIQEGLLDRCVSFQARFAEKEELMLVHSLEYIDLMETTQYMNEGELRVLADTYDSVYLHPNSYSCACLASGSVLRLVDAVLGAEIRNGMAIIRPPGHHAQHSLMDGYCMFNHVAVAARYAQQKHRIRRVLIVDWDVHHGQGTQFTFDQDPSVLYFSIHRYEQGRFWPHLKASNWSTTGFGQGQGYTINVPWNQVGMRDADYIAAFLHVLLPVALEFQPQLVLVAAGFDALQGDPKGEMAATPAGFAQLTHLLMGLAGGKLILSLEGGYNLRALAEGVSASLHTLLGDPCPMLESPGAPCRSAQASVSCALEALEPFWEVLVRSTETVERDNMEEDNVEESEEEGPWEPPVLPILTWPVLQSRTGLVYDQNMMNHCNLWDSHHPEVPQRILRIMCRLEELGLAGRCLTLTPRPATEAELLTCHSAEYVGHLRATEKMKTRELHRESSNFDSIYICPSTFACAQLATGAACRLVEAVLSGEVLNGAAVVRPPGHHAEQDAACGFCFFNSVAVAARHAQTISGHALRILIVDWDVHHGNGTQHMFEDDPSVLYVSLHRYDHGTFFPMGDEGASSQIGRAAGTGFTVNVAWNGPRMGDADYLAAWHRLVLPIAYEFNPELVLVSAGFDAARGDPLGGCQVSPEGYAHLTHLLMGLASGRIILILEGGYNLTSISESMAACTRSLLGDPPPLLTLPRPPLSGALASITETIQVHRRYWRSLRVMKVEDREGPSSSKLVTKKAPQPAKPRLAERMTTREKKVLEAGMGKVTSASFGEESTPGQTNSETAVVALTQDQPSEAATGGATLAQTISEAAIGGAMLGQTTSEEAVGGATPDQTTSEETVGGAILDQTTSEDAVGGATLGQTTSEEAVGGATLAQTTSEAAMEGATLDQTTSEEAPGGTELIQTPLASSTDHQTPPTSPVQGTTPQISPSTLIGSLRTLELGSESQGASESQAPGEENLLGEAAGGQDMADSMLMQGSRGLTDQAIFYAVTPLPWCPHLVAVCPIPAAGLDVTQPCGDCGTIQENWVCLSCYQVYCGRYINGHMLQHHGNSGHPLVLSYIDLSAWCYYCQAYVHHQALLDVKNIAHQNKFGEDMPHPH
Summary of the method: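 Whole lysates (35 μg) and acid-extracted histones (2 μg) run on SDS-PAGE and blotted for acetylated tubulin or acetyl-histone H3; GAPDH or H4 as loading controls.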

NIH3T3 = assay: Cytotoxicity in mouse NIH3T3 cells assessed as reduction in cell viability at 50 uM incubated for 24 hrs by neutral red uptake method based UV/visible spectrophotometer analysis; type: toxicity; settings: nih3t3, 24 h
Summary of the method: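 NIH3T3 mouse fibroblasts grown in DMEM with 10% FCS, L-glutamine/pen-strep and non-essential amino acids (37 °C, 5% CO2). Exposed 24 h to compound diluted from a DMSO stock into medium. Viability measured by Neutral Red uptake: 3 h in NR medium, then acetic acid/ethanol desorb, absorbance at 540 nm. Student's t-test, p<0.05.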

Heart [6] = assay: Cardiotoxicity in Langendorff-perfused Sprague-Dawley rat heart assessed as effect on RR time at 1 uM by ECG analysis (reference value: 257.2 +/-8.1 milliseconds); type: toxicity, tissue-based
Heart [7] = assay: Cardiotoxicity in Langendorff-perfused Sprague-Dawley rat heart assessed as effect on QRS interval time at 0.1 uM by ECG analysis (reference value: 15.2 +/-0.2 milliseconds); type: toxicity, tissue-based
Heart [8] = assay: Cardiotoxicity in Langendorff-perfused Sprague-Dawley rat heart assessed as effect on QTc interval time at 10 uM by ECG analysis (reference value: 150.5 +/-5.5 milliseconds); type: toxicity, tissue-based
Heart [9] = assay: Cardiotoxicity in Langendorff-perfused Sprague-Dawley rat heart assessed as effect on QT interval time at 10 uM by ECG analysis (reference value: 76.2 +/-2.9 milliseconds); type: toxicity, tissue-based
Heart [10] = assay: Cardiotoxicity in Langendorff-perfused Sprague-Dawley rat heart assessed as effect on PQ interval time at 10 uM by ECG analysis (reference value: 43.6 +/-2.5 milliseconds); type: toxicity, tissue-based

Structure (SMILES)	inhibition (Homo sapiens)	IC50 [1]	remaining at 24 h [2]	IC50 [3]	K [4]	inhibition (Airway basal cell)	inhibition [5]	Activity (NIH3T3)	Time (Heart [6])	Time (Heart [7])	Time (Heart [8])	Time (Heart [9])	Time (Heart [10])
CN1CCC2(CC1)c1ccccc1N(Cc1ccc(C(=O)NO)cc1)C2c1ccccc1F (racemic)	Dose-Dependent Effect	6.38 nM	98%	0.16 nM	0.01297 min⁻¹	Active	Active	–	–	–	–	–	–
CC1(C)c2ccccc2N(Cc2ccc(C(=O)NO)cc2)C1c1cccnc1 (racemic)	Dose-Dependent Effect	7.31 nM	89%	7.31 nM	0.01357 min⁻¹	Active	Active	71%	257.7 ms	15.4 ms	145.3 ms	78.3 ms	50.4 ms

— ChEMBL document CHEMBL5226322, “Harnessing the Role of HDAC6 in Idiopathic Pulmonary Fibrosis: Design, Synthesis, Structural Analysis, and Biological Evaluation of Potent Inhibitors” (J Med Chem, 2021)
